# Rows were chosen to be rich in hits. Some 1.8% of all compounds tested hit in one or more screens of this group.
# NPY1 pot ag = NPY-Y1 receptor potentiators or agonists, primary screen, cell-based; actives 0.37% (n = 220,000); AID 1304, 2008; activation, % at 3.6 µM; NPY-Y1 expressing cells, potentiator/agonist activation; Neuropeptide Y receptor type 1 (Homo sapiens), P25929; in the data active means activation above about 33%, passing the limit was not always enough;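 further: cells stimulated with NPY at EC10 then isoproterenol at EC100; 0% = low agonist plus stimulus and 100% = saturating agonist plus stimulus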
# Target sequence (P25929 whole entry, looked up): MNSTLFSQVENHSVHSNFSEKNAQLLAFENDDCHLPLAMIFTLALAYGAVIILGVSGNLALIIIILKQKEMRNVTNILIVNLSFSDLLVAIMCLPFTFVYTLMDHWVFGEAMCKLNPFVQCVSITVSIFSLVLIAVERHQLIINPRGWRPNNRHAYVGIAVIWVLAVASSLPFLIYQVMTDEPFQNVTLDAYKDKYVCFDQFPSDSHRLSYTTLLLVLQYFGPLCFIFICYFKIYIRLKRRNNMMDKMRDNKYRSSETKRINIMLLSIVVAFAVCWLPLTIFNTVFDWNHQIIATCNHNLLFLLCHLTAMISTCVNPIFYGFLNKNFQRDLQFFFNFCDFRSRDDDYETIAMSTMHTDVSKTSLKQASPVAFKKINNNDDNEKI
# NPY-Y2 PAM-ag = NPY-Y2 potentiators or agonists, primary screen, cell-based; actives 0.45% (n = 220,000); activation, % at 3.6 µM; Neuropeptide Y receptor type 2 (Homo sapiens), P49146; cells expressing NPY-Y2, potentiator/agonist read-out; in the data active means activation above about 27%;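 further: cells stimulated with NPY near EC25 plus isoproterenol at EC100; 0% = vehicle plus submaximal agonist and 100% = vehicle plus saturating agonist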
# NPY Y1 blocker = NPY-Y1 receptor antagonists, primary screen, cell-based; Neuropeptide Y receptor type 1 (Homo sapiens), P25929; HEK293-CNG Y1 cells, membrane potential fluorescence; NPY at EC95, then isoproterenol; inhibition, % at 3.6 µM; actives 1% (n = 200,000);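 active means inhibition above the campaign mean inhibition of all tested compounds plus 3 SD, cut at about 20% in these data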;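 further: 0% = DMSO wells given NPY plus isoproterenol and 100% = isoproterenol alone without NPY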
#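 Assay system: HEK293 Y1/CNG channel cell line; Doses: single compound dose of 3.6 µM, 0.4% DMSO; Timing: dye 3 h, compound 60 min room temperature, stimulation 45 min; Technique: Membrane-potential fluorescent dye readout; Measure: % inhibition of NPY effect.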
# NPY Y2 blocker = NPY-Y2 receptor antagonists, primary screen, cell-based; Neuropeptide Y receptor type 2 (Homo sapiens), P49146; NPY-Y2 expressing cells, antagonist mode; inhibition, % at 2.7 µM; actives 0.99% (n = 140,000); AID 793, 2007; in the data active means inhibition above about 17%;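 further: 0% = vehicle with agonist challenge and 100% = reference antagonist with challenge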
# NPY-Y2 confirm = NPY-Y2 potentiators or agonists, confirmation, cell-based; shares compounds with NPY-Y2 PAM-ag; cell-based NPY-Y2 potentiator/agonist assay; activation, % at 3.6 µM; actives 20% (n = 450); in the data active means activation above about 33%
# NPY-Y1 counter = NPY-Y1 potentiators or agonists, counter-screen for NPY-Y2 potentiator project, cell-based, fluorescence | shares compounds with NPY-Y2 PAM-ag | Y1 HEK293-CNG cells, membrane potential fluorescence | activation, % at 3.6 µM | actives 20% (n = 450) | AID 1651, 2009; in the data active means activation above about 45%;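 further: cells stimulated with submaximal NPY then isoproterenol with phosphodiesterase inhibitor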
# NPY-Y1 ag 2 = NPY-Y1 direct agonists, selectivity assay for NPY-Y2 potentiator project, cell-based, fluorescence; activation, % at 3.6 µM; shares compounds with NPY-Y2 PAM-ag; HEK293 Y1-CNGC, membrane potential fluorescence, agonism; actives 37% (n = 450);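 active means activation above the mean of DMSO-only control wells plus 3 SD, cut at about 18% in these data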;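 further: cells stimulated with 1 µM isoproterenol plus the PDE inhibitor Ro 20-1724; 0% = isoproterenol with DMSO and no NPY and 100% = 40 nM NPY; Y1 agonists lower the membrane potential dye signal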
# CNGC inhibitor = CNGC cAMP sensor activity inhibitors, counter-screen for NPY-Y2 potentiator project, cell-based, HEK293-CNG parental, membrane potential fluorescence. inhibition, % at 3.6 µM. actives 32% (n = 450). isoproterenol cAMP. shares compounds with NPY-Y2 PAM-ag;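 active means inhibition above the control-well mean plus 3 SD of those wells, cut at about 22% in these data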;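 further: 0% = DMSO with isoproterenol and 100% = DMSO without isoproterenol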
# Y2 agonist ctr = NPY-Y2 direct agonists, counter-screen for NPY-Y2 potentiator project, cell-based, fluorescence. HEK293 Y2/CNGC cells, membrane potential fluorescence, agonist mode. shares compounds with NPY-Y2 PAM-ag. activation, % at 3.6 µM. actives 56% (n = 450);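 active means activation above the mean of solvent-only control wells plus 3 SD, cut at about 10% in these data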;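 further: cells stimulated by isoproterenol with no NPY added so direct agonism is tested; 0% = DMSO with isoproterenol alone and 100% = NPY at EC100 plus isoproterenol; agonism lowers probe fluorescence through less cAMP and CNG channel opening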
# * marks the source's active call; other numbers are inactive results; nt = no result given.
SMILES,NPY1 pot ag,NPY-Y2 PAM-ag,NPY Y1 blocker,NPY Y2 blocker,NPY-Y2 confirm,NPY-Y1 counter,NPY-Y1 ag 2,CNGC inhibitor,Y2 agonist ctr
Oc1ccccc1-c1nc(NCC2CCCO2)c2ccccc2n1 (stereo not given),22.0,41.1*,-4.2,-0.7,37.3*,24.4,17.3,24.4*,19.1*
Nc1nnc(CC(=O)Nc2ccccc2)s1,17.5,47.1*,nt,nt,-5.2,-5.5,-8.0,-1.9,-11.5
Cc1nc2ccc(S(=O)(=O)NC(C(=O)Nc3nc4ccc(Cl)cc4s3)C(C)C)cc2s1 (stereo not given),24.5,30.3*,-3.9,-1.9,9.9,15.7,7.4,18.0,6.6
Cn1cccc1Cc1nnc(SCC(=O)Nc2ccc(Cl)cc2)n1-c1ccc(F)cc1,14.5,9.3,-1.3,-4.1,nt,nt,nt,nt,nt
O=C(Nc1ccc(OCC(F)(F)C(F)F)c(C(F)(F)F)c1)c1ccccc1O,40.6,61.3*,6.0,3.9,3.4,-17.1,-17.3,-11.4,0.8
CCNS(=O)(=O)c1ccc(NC(=O)CC(C)c2ccccc2)cc1 (stereo not given),12.4,6.2,2.1,nt,nt,nt,nt,nt,nt
CC(C)C[C@H](NC(=O)c1nc[nH]c1C(=O)NC1CCN(C(=O)OC(C)(C)C)CC1)C(=O)OCc1ccccc1,30.1,44.3*,-9.9,nt,25.8,46.2*,19.6*,22.2*,20.8*
Cc1ccc(S(=O)(=O)NN2C(=O)/C(=C/c3cccs3)SC2=S)cc1,-17.1,-32.5,nt,nt,nt,nt,nt,nt,nt
OC(CNc1ccccc1)COc1ccc(OCC(O)CNc2ccccc2)cc1 (stereo not given),38.7,37.0*,-18.7,-3.1,42.6*,56.6*,44.0*,44.0*,47.5*
COc1ccc2c(c1)/C(=N/OC(=O)c1cccs1)CCC2,-14.7,-7.4,11.3,nt,nt,nt,nt,nt,nt
O=C(O)CCN1CC2([N+](=O)[O-])C=CC(=O)C([N+](=O)[O-])(C1)C2CC(=O)c1ccccc1 (stereo not given),7.1,6.3,-5.0,8.0,nt,nt,nt,nt,nt
O=C1Nc2ccccc2N=C(c2ccccc2)c2ccccc21,27.2,40.6*,nt,nt,5.8,19.4,8.6,14.2,-1.5
O=C(CCc1ccccc1O)N/N=C/c1ccc(Sc2cccc3cccnc23)o1,38.6,36.9*,3.5,-1.4,19.0,36.2,33.8*,22.3*,22.4*
CCC(NC(=O)/C(=C\c1ccc2c(c1)OCO2)NC(C)=O)C(=O)O (stereo not given),-24.0,8.8,4.5,5.7,nt,nt,nt,nt,nt
CCCC(=O)C1=C(O)C(C(=O)OC)C(C)(C)CC1=Nc1ccncc1 (stereo not given),-1.7,-11.3,5.0,2.1,nt,nt,nt,nt,nt
COc1cccc(NC(=O)C(c2ccccc2)N2CCCC2)c1 (stereo not given),-21.5,1.2,10.2,nt,nt,nt,nt,nt,nt
c1ccc(C2=Nn3c(nnc3-c3n[nH]c4c3CCC4)SC2)cc1,-30.8,-13.6,9.1,-2.7,nt,nt,nt,nt,nt
Cc1cc(Br)ccc1NC(=O)CNC(=O)CN1C(=O)NC2(CCCCCC2)C1=O,26.6,23.5,-5.7,-0.8,nt,nt,nt,nt,nt
CCOC(=O)C1=C(Cn2cnc3ccccc32)NC(=O)NC1c1cc(C)ccc1C (stereo not given),10.9,32.9*,1.1,7.8,19.7,22.8,20.1*,22.6*,22.8*
CC(C)C(C)(C#N)NC(=O)CSc1nc(C2CCCCC2)n(-c2ccccc2)n1 (stereo not given),16.4,0.7,0.6,3.9,nt,nt,nt,nt,nt
N#C/C(=N\Nc1cccc(C(F)(F)F)c1)C(=O)c1ccsc1,-22.7,50.5*,nt,nt,-13.1,-54.5,-27.8,-12.1,2.2
Cc1ccc(C(=O)N2CC3(C)CN(C(=O)c4ccc(C)cc4)CC(C)(C2)C3=O)cc1,14.2,30.1*,1.9,-0.2,-1.6,-0.1,0.5,-3.3,-6.0
O=C(Cn1cnc([N+](=O)[O-])c1)Nc1cc(Oc2ccc(Cl)cc2Cl)cc([N+](=O)[O-])c1,22.3,34.3*,-4.8,-6.0,35.2*,37.9,30.6*,40.2*,51.5*
CN(C)c1cccc2c1C(=O)c1ccccc1C2=O,16.8,33.0*,-5.4,-5.7,34.1*,42.4,26.5*,25.8*,29.1*
O=C1N/C(=N\c2ccccn2)SC1Cc1ccc(Cl)cc1 (stereo not given),13.3,15.0,-1.2,nt,nt,nt,nt,nt,nt
CCCC(=O)Nc1ccc(OCC(O)CNC(C)C)c(C(C)=O)c1 (stereo not given),-12.4,4.6,-3.6,1.0,nt,nt,nt,nt,nt
CC(C)CC(NC(=O)c1ccc(Cl)cc1)C(=O)OCc1cc([N+](=O)[O-])cc2c1OCOC2 (stereo not given),22.1,28.3*,-7.7,1.8,0.4,-2.1,-9.7,-3.2,18.1*
O=C1c2cccc3cccc(c23)C(=O)N1CC1CCN(CC(O)COCc2ccc3c(c2)OCO3)CC1 (stereo not given),7.4,49.8*,-3.9,6.2,74.6*,89.7*,21.4*,18.2,64.8*
O=C(CC1C(=O)NCCN1C(=O)Nc1ccc(Cl)cc1)Nc1ccc(F)cc1 (stereo not given),34.0,28.9*,-6.5,nt,55.2*,74.9*,57.9*,57.2*,50.4*
COc1ccc(OCC(O)CNC(=O)Nc2ccccc2)cc1 (stereo not given),16.4,43.5*,nt,nt,1.2,6.8,-5.0,1.8,2.8
